“And” between values parts separate entries of the source, which are not always exact repeats. Equal entries are not always repeated. “Also recorded” adds a separate entry of the source.
Key:
[1] = in CH3OH; cited from earlier work
P-gp [2] = conditions: 5 μM; cited from earlier work
Colo-26 cells [3] = assay: Uptake in Colo-26 cells with and without verapamil by flow cytometry; format: cell-based, murine; conditions: for Uptake relative to the corresponding thioamide derivative: Colo-26 cells, Figure 2; for Increase in uptake in the presence of VER: 0.5 μM dye, 1 h, with vs without 100 μM verapamil, mean fluorescence
Outline: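 Colo-26 cells exposed 1 h to 0.5 μM dye with or without 100 μM verapamil, then analysed by flow cytometry with 561 nm excitation and 710 nm emission. Mean cellular fluorescence compared between conditions; error bars SD.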

Colo-26 cells [4] = assay: Phototoxicity toward Colo-26 cells with tunable dye laser; format: cell-based, murine; conditions: for Phototoxicity (in words): 0.15 μM, 5.0 J cm^–2 of laser light; for LD50/EC50 (laser, 1.0 J cm^–2): dark LD50 over EC50 with 1.0 J cm^–2 of laser light
[5] = Steady-state fluorescence in CH3OH; format: physicochemical; conditions: excitation at 532 nm; for Quantum yield for fluorescence ΦFL: 3 as standard, ±SD
Outline: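 Steady-state emission spectra recorded in CH3OH on a spectrofluorometer with 532 nm excitation. Quantum yield determined relative to a reference rhodamine dye in CH3OH (ΦFL = 0.93).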

[6] = Singlet oxygen yield from 1O2 luminescence at 1270 nm; format: physicochemical; conditions: air-saturated CH3OH; ±SD
Outline: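 Air-saturated CH3OH solutions in quartz cuvettes. Excitation by 532 nm second harmonic of a nanosecond-pulsed Nd:YAG laser (20 Hz) for time-resolved 1O2 luminescence decay at 1270 nm. Emission collected at 90° through a 950 nm long-pass filter onto an NIR-detector spectrometer. Steady-state NIR emission spectra used a 532 nm diode-pumped solid-state laser.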

[7] = Absorption spectra in CH3OH; format: physicochemical
Colo-26 cells [8] = assay: Combination PDT and doxorubicin in Colo-26 cells; format: cell-based, murine; conditions: for Synergy with Dox upon irradiation (in words): 0.15 μM dye, various Dox concentrations, 1.0 J cm^–2 laser light; for Phototoxicity (in words) in the absence of Dox: 0.15 μM, 1.0 J cm^–2 of 613 nm (15b, 17b) or 611 nm (16b, 18b) laser light, relative to dark controls; for Surviving fraction of the combination vs single treatments (in words) / Surviving fraction: 0.15 μM photosensitizer, 1.0 J cm^–2 of 611 nm light; for Surviving fraction of the combination vs single treatments (in words): 0.5 μM Dox; for Surviving fraction: 1.0 μM Dox; for Dox-only concentration giving the same surviving fraction as the combination: combination: 0.15 μM photosensitizer, 0.05 μM Dox, 1.0 J cm^–2 of light
Outline: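 Colo-26 cells were seeded at 10 000/well and grown 24 h in RPMI 1640 with 10% FBS. Dye at 0.15 μM (ethanol stock) plus Dox at 0.005–5.0 μM were added together as 10× medium solutions, alongside single-agent wells. After 1 h dark, wells were kept dark or laser-irradiated at λmax (±2 nm), 3.2 mW cm–2, to 1 J cm–2. Fresh medium, 48 h at 37 °C, 5% CO2. SRB assay read at 570 nm; six replicates, ±SD, pairwise […].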

P-gp [9] = assay: P-gp transport and cell association in MDCKII-MDR1 monolayers; format: in vitro ADME; conditions: dog, MDCK-MDR1, with 24 (LSN 335984), 5 μM
P-gp [10] = target: P-gp (Homo sapiens, UniProt P08183); assay: as above; format: in vitro ADME; conditions: dog, MDCK-MDR1
Chain of P-gp (Homo sapiens, UniProt P08183) (P08183 whole entry): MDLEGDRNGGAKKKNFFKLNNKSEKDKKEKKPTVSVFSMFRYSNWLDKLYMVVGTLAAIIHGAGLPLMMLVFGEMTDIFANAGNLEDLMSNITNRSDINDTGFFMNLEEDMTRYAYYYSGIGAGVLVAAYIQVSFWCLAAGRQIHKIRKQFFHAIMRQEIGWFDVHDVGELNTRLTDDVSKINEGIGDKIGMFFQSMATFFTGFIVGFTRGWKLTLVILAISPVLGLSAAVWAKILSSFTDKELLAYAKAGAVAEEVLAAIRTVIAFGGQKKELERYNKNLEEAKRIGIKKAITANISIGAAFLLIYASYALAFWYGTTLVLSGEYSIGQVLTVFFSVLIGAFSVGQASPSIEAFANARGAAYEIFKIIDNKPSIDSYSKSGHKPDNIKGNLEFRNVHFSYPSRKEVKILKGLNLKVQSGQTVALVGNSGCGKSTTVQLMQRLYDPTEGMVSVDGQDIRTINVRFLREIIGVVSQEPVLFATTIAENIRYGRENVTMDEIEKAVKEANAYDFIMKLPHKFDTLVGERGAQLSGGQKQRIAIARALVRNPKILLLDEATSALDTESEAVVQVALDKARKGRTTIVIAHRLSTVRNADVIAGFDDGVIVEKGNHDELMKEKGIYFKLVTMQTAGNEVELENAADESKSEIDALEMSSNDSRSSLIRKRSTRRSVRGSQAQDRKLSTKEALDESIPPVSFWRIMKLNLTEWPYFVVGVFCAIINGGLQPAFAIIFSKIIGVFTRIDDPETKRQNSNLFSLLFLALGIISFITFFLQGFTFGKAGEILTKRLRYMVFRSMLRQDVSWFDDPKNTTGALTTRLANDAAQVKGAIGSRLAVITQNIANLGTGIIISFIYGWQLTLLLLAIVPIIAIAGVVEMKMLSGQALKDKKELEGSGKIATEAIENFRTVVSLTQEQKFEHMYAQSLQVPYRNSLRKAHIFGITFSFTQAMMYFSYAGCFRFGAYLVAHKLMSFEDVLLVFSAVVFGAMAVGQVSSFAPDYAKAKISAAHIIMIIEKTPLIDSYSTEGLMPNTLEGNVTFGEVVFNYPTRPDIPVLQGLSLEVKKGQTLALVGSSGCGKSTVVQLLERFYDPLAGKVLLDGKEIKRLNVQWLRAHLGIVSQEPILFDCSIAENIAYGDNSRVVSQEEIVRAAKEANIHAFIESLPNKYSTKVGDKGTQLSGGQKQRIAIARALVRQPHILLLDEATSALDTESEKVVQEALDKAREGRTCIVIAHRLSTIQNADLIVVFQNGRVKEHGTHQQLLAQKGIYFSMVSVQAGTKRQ

[11] = Photostability under continuous illumination; format: physicochemical
Outline: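 Dye in 10% CH3OH/pH 7.4 buffer under continuous tungsten-source illumination at 50 mW cm–2. Loss of dye chromophore was followed as a function of delivered fluence and treated as first-order, giving the fluence for half-loss.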

[12] = test system: mitochondria of Colo-26 cells; assay: Colocalization by ImageStream flow cytometry; format: cell-based, murine; conditions: Colo-26 cells incubated with both agents; ±SD
Outline: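 Colo-26 cells (5 × 10^5 in 0.5 mL medium) co-incubated 15 min with MitoTracker Green and MitoTracker Red. Cells were then centrifuged, and medium replaced with Hanks PBS. Resuspended cells kept on ice and imaged by ImageStream (480–560 and 642–745 nm channels; MTG excited at 488 nm). Per-cell similarity was a log-transformed Pearson correlation of spatially correlated pixel intensities over the whole cell, averaged over 1300 cells.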

isolated P-gp = conditions: ref 7−9; cited from earlier work
[13] = 350–800 nm light at 50 mW cm^–2, 10% CH3OH in pH 7.4 buffer

Molecule	LD50/EC50 (laser, 1.0 J cm^–2) (Colo-26 cells [4])	Fluorescence emission maximum λFL [5] [nm]	Quantum yield for fluorescence ΦFL [5]	Quantum yield for the generation of singlet oxygen Φ(1O2) [6]	Absorption maximum λmax [7] [nm]	Molar extinction coefficient ε [7]	Synergy with Dox upon irradiation (in words) (Colo-26 cells [8])	Phototoxicity (in words) in the absence of Dox (Colo-26 cells [8])	other results
CC/N=c1\cc2oc3cc(NCC)c(C)cc3c(-c3ccccc3C(=O)OCC)c-2cc1C [compound 3, rhodamine 6G]	–	–	–	–	–	–	–	–	Quantum yield for fluorescence ΦFL (standard) [1]: 0.93
O[C@@H](COc1cccc2ncccc12)CN1CCN([C@@H]2c3ccccc3[C@@H]3[C@H](c4ccccc42)C3(Cl)Cl)CC1 [compound 24]	–	–	–	–	–	–	–	–	P-gp inhibition (in words) (P-gp [2]): completely inhibits P-gp
CCN(CC)C(=O)c1ccc(-c2c3ccc(=[N+](C)C)cc-3[se]c3cc4c(cc23)C(C)(C)CCN4C)s1.[Cl-] [15b, 9-(5-(Diethylcarbamoyl)thiophen-2-yl) Selenorhodamine]	22	636	0.009 ± 0.001	0.50 ± 0.03	609	7.18 × 10^4 M^–1 cm^–1	No synergy; also recorded: do not show significant synergistic effects	no significant phototoxicity	Uptake relative to the corresponding thioamide derivative (Colo-26 cells [3]): 40–50%; Phototoxicity (in words) (Colo-26 cells [4]): some phototoxicity
CN1CCC(C)(C)c2cc3c(-c4ccc(C(=S)N5CCCCC5)s4)c4ccc(=[N+](C)C)cc-4[se]c3cc21.[Cl-] [18b, 9-(5-(Piperidylcarbamothioyl)thiophen-2-yl) Selenorhodamine]	> 55	634	0.008 ± 0.001	0.44 ± 0.03	608	8.11 × 10^4 M^–1 cm^–1	synergistic effects	some phototoxicity	Papp A→B at 1 h, 5 μM (P-gp [9]): 1.7 ± 0.2 nm/s; Papp B→A at 1 h, 5 μM (P-gp [9]): 1.8 ± 0.1 nm/s; Papp at 1 h, 5 μM (P-gp [9]): ~2 nm/s; Papp A→B at 1 h, 5 μM (P-gp [10]): 1.9 ± 0.5 nm/s; Papp B→A at 1 h, 5 μM (P-gp [10]): 29 ± 3 nm/s; efflux ratio at 1 h, 5 μM (P-gp [10]): 15; Increase in uptake in the presence of VER (Colo-26 cells [3]): 1.3- to 2 fold and 2 fold; Surviving fraction of the combination vs single treatments (in words) (Colo-26 cells [8]): statistically significant decrease; Surviving fraction (Colo-26 cells [8]): ≤ 0.20; Dox-only concentration giving the same surviving fraction as the combination (Colo-26 cells [8]): 0.3 µM; Fluence after which half of the dye chromophore is lost [11, 13]: ~230 J cm^–2; Fluence after which half of the dye chromophore is lost ([11]; 500–800 nm light at 50 mW cm^–2, 10% CH3OH in pH 7.4 buffer): ~850 J cm^–2
C[n+]1c(C=CC=C2N(Cc3ccc(CCl)cc3)c3cc(Cl)c(Cl)cc3N2Cc2ccc(CCl)cc2)oc2ccccc21.[Cl-] [MTG, 2-[3-[5,6-dichloro-1,3-bis[[4-(chloromethyl)phenyl]methyl]-1,3-dihydro-2H-benzimidazol-2-ylidene]-1-propenyl]-3-methylbenzoxazolium chloride]	–	–	–	–	–	–	–	–	Mean bright detail similarity score with MTR [12]: 2.0 ± 0.8
tetramethylrosamine [1 (E = O)]	–	–	–	–	–	–	–	–	Transport rate relative to rhodamine 123 (2) or rhodamine 6G (3) (isolated P-gp): 5- to 10 fold
CN1CCC(C)(C)c2cc3c(-c4ccc(C(=O)N5CCCCC5)s4)c4ccc(=[N+](C)C)cc-4[se]c3cc21.[Cl-] [17b, 9-(5-(Piperidylcarbamoyl)thiophen-2-yl) Selenorhodamine]	26	634	0.009 ± 0.001	0.48 ± 0.03	609	8.73 × 10^4 M^–1 cm^–1	No synergy; also recorded: do not show significant synergistic effects	no significant phototoxicity	Papp A→B at 1 h, 5 μM (P-gp [9]): 1 ± 0.1 nm/s; Papp B→A at 1 h, 5 μM (P-gp [9]): 11.1 ± 0.2 nm/s; Papp at 1 h, 5 μM (P-gp [9]): ~6 nm/s; Papp A→B at 1 h, 5 μM (P-gp [10]): 0.9 ± 0.3 nm/s; Papp B→A at 1 h, 5 μM (P-gp [10]): 164 ± 4 nm/s; efflux ratio at 1 h, 5 μM (P-gp [10]): 182; Uptake relative to the corresponding thioamide derivative (Colo-26 cells [3]): 40–50%; Phototoxicity (in words) (Colo-26 cells [4]): little if any phototoxicity; EC50 (Colo-26 cells [4]; Mus musculus, 48 h, read-out: EC50 (λmax ± 2 nm), 0.5 J cm^–2): > 0.5 µM
CCN(CC)C(=S)c1ccc(-c2c3ccc(=[N+](C)C)cc-3[se]c3cc4c(cc23)C(C)(C)CCN4C)s1.[Cl-] [16b, 9-(5-(Diethylcarbamothioyl)thiophen-2-yl) Selenorhodamine]	> 55	635	0.008 ± 0.001	0.54 ± 0.03	608	9.78 × 10^4 M^–1 cm^–1	synergistic effects	some phototoxicity	Increase in uptake in the presence of VER (Colo-26 cells [3]): 1.3- to 2 fold and 2 fold; Surviving fraction of the combination vs single treatments (in words) (Colo-26 cells [8]): statistically significant decrease; Surviving fraction (Colo-26 cells [8]): ≤ 0.20; Dox-only concentration giving the same surviving fraction as the combination (Colo-26 cells [8]): 0.5 µM; Fluence after which half of the dye chromophore is lost [11, 13]: ~230 J cm^–2
